Results taken from ChEMBL document CHEMBL1132940, “Pharmacophore/receptor models for GABA(A)/BzR subtypes (alpha1beta3gamma2, alpha5beta3gamma2, and alpha6beta3gamma2) via a comprehensive ligand-mapping approach” (J Med Chem, 2000).

Columns and labels:
[1] = biological target: T1, GABA-A receptor; alpha-3/beta-3/gamma-2 (Homo sapiens, UniProt P18507+P28472+P34903); test: Binding affinity for human recombinant gamma-aminobutyric-acid (GABA) A receptor alpha-3-beta-3-gamma-2; type: protein-complex assay
T1 sequence (P18507 whole entry): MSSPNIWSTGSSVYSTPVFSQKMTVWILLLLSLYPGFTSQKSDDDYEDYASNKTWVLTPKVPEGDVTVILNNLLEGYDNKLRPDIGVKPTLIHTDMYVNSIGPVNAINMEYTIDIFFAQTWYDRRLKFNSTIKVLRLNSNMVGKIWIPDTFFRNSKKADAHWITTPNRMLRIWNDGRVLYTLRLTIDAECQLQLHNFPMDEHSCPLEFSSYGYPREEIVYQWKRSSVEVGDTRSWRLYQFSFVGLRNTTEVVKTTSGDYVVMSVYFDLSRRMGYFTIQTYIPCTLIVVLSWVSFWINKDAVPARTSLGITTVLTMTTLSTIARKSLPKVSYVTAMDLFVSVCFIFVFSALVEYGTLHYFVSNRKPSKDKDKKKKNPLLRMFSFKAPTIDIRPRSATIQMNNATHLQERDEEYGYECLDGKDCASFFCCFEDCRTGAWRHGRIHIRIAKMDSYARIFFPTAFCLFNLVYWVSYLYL
T1 sequence (P28472 whole entry): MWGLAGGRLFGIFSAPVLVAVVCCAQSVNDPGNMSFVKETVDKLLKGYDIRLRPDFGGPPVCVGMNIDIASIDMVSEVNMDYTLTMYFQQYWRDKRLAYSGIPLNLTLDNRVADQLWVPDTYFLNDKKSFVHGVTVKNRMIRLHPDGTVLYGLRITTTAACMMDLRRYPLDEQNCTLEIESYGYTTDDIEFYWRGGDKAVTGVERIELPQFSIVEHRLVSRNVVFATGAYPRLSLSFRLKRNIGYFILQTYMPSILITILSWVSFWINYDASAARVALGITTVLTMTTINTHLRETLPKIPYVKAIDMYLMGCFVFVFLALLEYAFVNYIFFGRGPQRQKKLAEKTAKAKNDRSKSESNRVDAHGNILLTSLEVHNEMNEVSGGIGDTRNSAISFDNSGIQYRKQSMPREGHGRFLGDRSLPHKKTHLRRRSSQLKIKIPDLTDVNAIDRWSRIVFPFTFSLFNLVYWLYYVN
T1 sequence (P34903 whole entry): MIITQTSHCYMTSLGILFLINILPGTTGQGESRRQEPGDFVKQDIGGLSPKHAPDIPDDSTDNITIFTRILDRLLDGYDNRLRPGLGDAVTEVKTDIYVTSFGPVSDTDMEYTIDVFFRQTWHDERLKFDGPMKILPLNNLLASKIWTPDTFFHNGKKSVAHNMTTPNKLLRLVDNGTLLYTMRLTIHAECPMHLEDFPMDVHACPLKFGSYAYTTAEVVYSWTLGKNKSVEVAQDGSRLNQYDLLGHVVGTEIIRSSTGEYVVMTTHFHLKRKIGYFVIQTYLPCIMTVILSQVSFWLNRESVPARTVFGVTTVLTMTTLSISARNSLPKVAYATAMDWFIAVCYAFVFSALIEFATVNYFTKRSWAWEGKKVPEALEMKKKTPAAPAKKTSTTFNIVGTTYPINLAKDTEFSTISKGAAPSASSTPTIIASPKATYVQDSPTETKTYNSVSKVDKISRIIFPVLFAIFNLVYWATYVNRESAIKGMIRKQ

[2] = biological target: T2, GABA-A receptor; alpha-1/beta-3/gamma-2 (Homo sapiens, UniProt P14867+P18507+P28472); test: Binding affinity for human recombinant gamma-aminobutyric-acid (GABA) A receptor alpha-1-beta-3-gamma-2; type: protein-complex assay
T2 sequence (P14867 whole entry): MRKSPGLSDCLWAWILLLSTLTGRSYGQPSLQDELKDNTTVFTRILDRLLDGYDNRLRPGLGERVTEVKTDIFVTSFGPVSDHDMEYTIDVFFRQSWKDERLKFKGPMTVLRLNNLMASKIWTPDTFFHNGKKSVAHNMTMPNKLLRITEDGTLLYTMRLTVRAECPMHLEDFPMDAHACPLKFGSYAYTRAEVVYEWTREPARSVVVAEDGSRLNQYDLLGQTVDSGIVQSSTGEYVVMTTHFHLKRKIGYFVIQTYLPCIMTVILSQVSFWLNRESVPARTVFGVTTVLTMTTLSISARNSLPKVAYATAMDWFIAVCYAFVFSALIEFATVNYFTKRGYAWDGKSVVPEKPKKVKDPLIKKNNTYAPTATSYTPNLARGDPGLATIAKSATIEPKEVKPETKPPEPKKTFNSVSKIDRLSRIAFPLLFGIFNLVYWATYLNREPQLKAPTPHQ
T2 sequence (P18507 whole entry): T1 sequence (P18507 whole entry)
T2 sequence (P28472 whole entry): T1 sequence (P28472 whole entry)

[3] = biological target: T3, GABA-A receptor; alpha-2/beta-3/gamma-2 (Homo sapiens, UniProt P18507+P28472+P47869); test: Binding affinity to human recombinant gamma-aminobutyric-acid (GABA) A receptor alpha-2-beta-3-gamma-2; type: protein-complex assay
T3 sequence (P18507 whole entry): T1 sequence (P18507 whole entry)
T3 sequence (P28472 whole entry): T1 sequence (P28472 whole entry)
T3 sequence (P47869 whole entry): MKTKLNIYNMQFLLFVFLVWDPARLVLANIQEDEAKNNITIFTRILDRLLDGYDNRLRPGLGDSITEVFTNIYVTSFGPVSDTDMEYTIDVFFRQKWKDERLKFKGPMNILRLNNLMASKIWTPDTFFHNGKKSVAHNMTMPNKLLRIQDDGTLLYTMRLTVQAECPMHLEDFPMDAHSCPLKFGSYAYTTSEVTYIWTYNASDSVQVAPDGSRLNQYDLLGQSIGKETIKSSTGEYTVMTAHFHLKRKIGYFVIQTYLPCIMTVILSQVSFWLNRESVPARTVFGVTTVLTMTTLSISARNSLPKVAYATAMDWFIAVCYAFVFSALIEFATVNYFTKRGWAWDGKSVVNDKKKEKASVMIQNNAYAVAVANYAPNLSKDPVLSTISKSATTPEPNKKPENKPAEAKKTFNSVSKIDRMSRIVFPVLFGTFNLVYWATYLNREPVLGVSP

[4] = biological target: T4, GABA-A receptor; alpha-5/beta-3/gamma-2 (Homo sapiens, UniProt P18507+P28472+P31644); test: Binding affinity for human recombinant gamma-aminobutyric-acid (GABA) A receptor alpha-5-beta-3-gamma-2; type: protein-complex assay
T4 sequence (P18507 whole entry): T1 sequence (P18507 whole entry)
T4 sequence (P28472 whole entry): T1 sequence (P28472 whole entry)
T4 sequence (P31644 whole entry): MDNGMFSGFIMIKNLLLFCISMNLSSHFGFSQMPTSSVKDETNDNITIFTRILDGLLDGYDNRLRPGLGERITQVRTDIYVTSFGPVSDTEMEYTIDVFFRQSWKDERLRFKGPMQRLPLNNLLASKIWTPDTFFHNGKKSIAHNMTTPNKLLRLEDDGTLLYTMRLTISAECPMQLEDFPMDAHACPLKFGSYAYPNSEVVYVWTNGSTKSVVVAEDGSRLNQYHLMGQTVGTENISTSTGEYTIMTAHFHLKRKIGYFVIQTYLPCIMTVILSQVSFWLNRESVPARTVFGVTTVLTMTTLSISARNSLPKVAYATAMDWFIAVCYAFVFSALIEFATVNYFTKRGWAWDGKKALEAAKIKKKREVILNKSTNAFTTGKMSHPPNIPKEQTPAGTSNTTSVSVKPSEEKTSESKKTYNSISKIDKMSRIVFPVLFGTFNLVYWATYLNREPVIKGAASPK

[5] = biological target: GABA-A receptor; alpha-6/beta-3/gamma-2 (Homo sapiens, UniProt P18507+P28472+Q16445); test: Binding affinity for human recombinant gamma-aminobutyric-acid (GABA) A receptor alpha-6-beta-3-gamma-2; type: protein-complex assay
Summary of the method: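 Ltk⁻ cells expressing human α6β3γ2 were harvested by scraping into PBS, centrifuged at 3000g and resuspended in 10 mM KH₂PO₄/100 mM KCl (pH 7.4). Incubation was 1 h at 4 °C with filter harvest and scintillation counting.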

[6] = Selectivity ratio of alpha1 beta-3 gamma2 GABA A / BzR and alpha5 beta-3 gamma2 GABA A / BzR

GABA-A receptor; alpha-6/beta-3/gamma-2, sequence (Q16445 whole entry, one chain of several): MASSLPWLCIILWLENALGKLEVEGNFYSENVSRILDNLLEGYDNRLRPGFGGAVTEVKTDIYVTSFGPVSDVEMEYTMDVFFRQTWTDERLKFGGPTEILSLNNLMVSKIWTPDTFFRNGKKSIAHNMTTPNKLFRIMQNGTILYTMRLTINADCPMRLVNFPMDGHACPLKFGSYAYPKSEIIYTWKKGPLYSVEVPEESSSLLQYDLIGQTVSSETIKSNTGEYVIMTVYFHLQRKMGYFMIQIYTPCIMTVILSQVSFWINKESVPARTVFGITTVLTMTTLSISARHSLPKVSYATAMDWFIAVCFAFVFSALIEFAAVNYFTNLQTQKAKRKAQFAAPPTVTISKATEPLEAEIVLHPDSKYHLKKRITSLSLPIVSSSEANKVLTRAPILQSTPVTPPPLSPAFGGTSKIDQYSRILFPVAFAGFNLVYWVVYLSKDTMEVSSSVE

Row | SMILES | Ki [1] [nM] | Ki [2] [nM] | Ki [3] [nM] | Ki [4] [nM] | Ki [5] [nM] | Ratio [6]
1 | Clc1cc2c(cn1)[nH]c1ccccc12 | 126 | 60.4 | 125 | 1000 | > 10000 | 
2 | CCOC(=O)c1cc2c3cc(OCc4ccccc4)ccc3nc-2c[nH]1 | 284 | 7.2 | 169 | 271 | > 10000 | 
3 | Fc1ccc2c(c1)[nH]c1c3c4ccccc4nc-3c[nH]c12 | 18.4 | 5.1 | 10.4 | 260 | > 10000 | 
4 | Clc1ccc2c(c1)[nH]c1c2ncc2[nH]c3ccccc3c21 | 24.4 | 3.9 | 12.2 | 210 | > 10000 | 
5 | c1ccc(COc2ccc3c(c2)[nH]c2c3ncc3[nH]c4ccccc4c32)cc1 | 3000 | 432 | 3000 | > 10000 | > 10000 | 
6 | C[Si](C)(C)C#Cc1ccc(-n2[nH]c3c(cnc4ccccc43)c2=O)cc1 | 4.7 | 3 | 3.7 | 24 | > 1000 | 
7 | CCCCCCCCOc1ccc2c(c1)c1c(CC)c(C(=O)OCC)ncc1n2C | > 1000 | > 1000 | > 1000 | > 1000 | > 1000 | 
8 | O=c1c2c[nH]c3ccc(Br)cc3c-2nn1-c1ccccc1 | 0.05 | 0.06 | 0.08 | 0.12 | 4 | 
9 | O=c1c2cnc3ccc(Cl)cc3c2[nH]n1-c1ccccc1 | 0.12 | 0.23 | 0.17 | 0.44 | 17.3 | 
10 | CCOC(=O)c1ncn2c1CN(C)C(=O)c1ccccc1-2 [RO-147437] | 1.1 | 1.2 | 2 | 0.4 | > 300 | 3
11 | S=C=Nc1cc2c3ccccc3nc-2c[nH]1 | 141 | 67.2 | 120 | > 3000 | > 10000 | 
12 | c1ccc2c(c1)[nH]c1c2ncc2[nH]c3ccccc3c21 | 1.1 | 1.1 | 1.2 | 40.3 | > 1000 | 
13 | CN1C(=O)CN=C(c2ccccc2)c2cc(C#N)ccc21 | 350 | 320 | 310 | 265 | > 3000 | 1.2
14 | c1cnc2c3[nH]cc4[nH]c5ccccc5c4c-3nc2c1 | 156 | 28 | 118 | 1000 | > 10000 | 
